The structures appear in SMILES notation. Calls of active or inactive are those of the source.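 How the source made its calls, unless noted: active means NADPH fluorescence slope more negative than the mean of all samples by about 3 SD, 99.7% confidence; inactive means the rest.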

The results in this text go back to PubChem BioAssay.

A short description of assay [1]: inhibitors of TNFa-induced NFkB p65 translocation, primary screen, imaging, HUVEC, MLSMR starter and 10KST1 sets (AID 438;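 active means inhibition above 20% together with a positive visual image hit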;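 further: compound added about 3h40 before a 20 min TNFalpha stimulation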;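 on inhibition: signal is the nuclear over cytoplasmic p65 intensity ratio per well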). As to conditions: HUVEC TNFa-induced p65 nuclear translocation; cell count: measured here: nuclei count (cytotoxicity indicator), at 2.08 µM; inhibition: at 2 µM, stronger effect = higher value, 0% TNFa-plus-vehicle, 100% no-TNFa wells.
Assay [2] is described as follows: endothelial E-selectin expression blockers – imaging, HUVEC, immunofluorescence, MLSMR starter and 10KST1 sets, primary screen (AID 487;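 active means visually confirmed hit in the image check and inhibition above 20%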;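 on inhibition: signal is fraction of cell area covered by stained E-selectin grains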;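 on nuclei count: 100% = median nuclei count of all wells on the same plate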). The conditions noted are these: HUVEC TNFalpha-induced E-selectin immunofluorescence imaging, at 2 µM; inhibition: stronger effect = higher value; nuclei count: measured here: cell number, toxicity.
Assay [3] can be described thus: Primary imaging screen for DUSP6 inhibitors that restore phospho-Erk in transfected HeLa cells, chemical complementation (AID 609;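 active means compounds giving at least 50% inhibition in the cell-based MKP-3 phosphatase rescue imaging test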;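 on inhibition: phospho-Erk level distribution per well compared with pooled transfected vehicle control wells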). As to conditions: HeLa MKP-3 transfected, phospho-Erk imaging KS statistic, at 10 µM, cells stimulated with TPA for 15 min.
Assay [4] deals with Dual specificity protein phosphatase 6 (Homo sapiens) (UniProt Q16828). The description is as above. As to conditions: HeLa MKP-3 transfected, phospho-Erk imaging KS statistic; at 10 µM; stronger effect = higher value; cells stimulated with TPA for 15 min.
Sequence of Dual specificity protein phosphatase 6 (Homo sapiens) (Q16828 whole entry, looked up): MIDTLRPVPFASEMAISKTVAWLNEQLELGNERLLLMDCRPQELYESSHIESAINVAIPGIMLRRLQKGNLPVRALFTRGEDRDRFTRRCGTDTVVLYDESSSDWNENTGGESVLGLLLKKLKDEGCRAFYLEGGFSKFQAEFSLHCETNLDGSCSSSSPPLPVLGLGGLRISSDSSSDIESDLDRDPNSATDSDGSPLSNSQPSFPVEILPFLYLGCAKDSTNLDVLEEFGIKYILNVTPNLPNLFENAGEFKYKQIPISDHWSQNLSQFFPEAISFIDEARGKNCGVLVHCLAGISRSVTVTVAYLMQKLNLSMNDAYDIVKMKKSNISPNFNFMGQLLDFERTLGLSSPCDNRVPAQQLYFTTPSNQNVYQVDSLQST
Assay [5] deals with Voltage-gated potassium channel subunit beta-2 (Rattus norvegicus) (UniProt P62483). The experiment in a line: inhibitors of rat Kvbeta2 reductase activity – biochemical, NADPH fluorescence, primary screen (AID 622;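 active means fluorescence slope higher than the sample average by over 3 SD, cut at about -0.22 in these data, passing the limit was not always enough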;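 further: slope of raw intensity against log time taken from 70 to 1610 s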). The conditions noted are these: recombinant KvBeta, 4-cyanobenzaldehyde reduction, at 10 µM, stronger effect = higher value.
Sequence of Voltage-gated potassium channel subunit beta-2 (Rattus norvegicus) (P62483 whole entry, looked up): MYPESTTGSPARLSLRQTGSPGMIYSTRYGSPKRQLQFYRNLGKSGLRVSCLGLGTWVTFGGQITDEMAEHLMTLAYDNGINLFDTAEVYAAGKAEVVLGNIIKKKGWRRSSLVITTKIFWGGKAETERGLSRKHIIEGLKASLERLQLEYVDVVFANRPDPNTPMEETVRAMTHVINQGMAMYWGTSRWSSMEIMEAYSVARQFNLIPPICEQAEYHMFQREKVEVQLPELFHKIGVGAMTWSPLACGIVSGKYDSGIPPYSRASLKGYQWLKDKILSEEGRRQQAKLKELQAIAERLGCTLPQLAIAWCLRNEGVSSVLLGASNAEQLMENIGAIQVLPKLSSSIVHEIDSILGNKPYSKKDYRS
Assay [6] has the same target. The experiment in a line: enhancers of rat Kvbeta2 NADPH turnover – biochemical, NADPH fluorescence, primary screen (AID 623).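 Further: fluorescence intensity change per second fitted from 20 to 320 s.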 As to conditions: Recombinant KvBeta, NADPH fluorescence decrease slope, 10 min; at 10 µM; stronger effect = lower value.
Assay [7] addresses Muscarinic acetylcholine receptor M4 (Homo sapiens) (UniProt P08173). The experiment in a line: M4-linked GIRK flux change, two-sided – cell-based, HEK293 M4/GIRK, thallium flux, BTC-AM, M4 allosteric agonist project, primary screen (AID 625;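 active means fluorescence slope after compound addition differing from the mean of all tested samples at 99.7% confidence, mostly higher but some lower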;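 further: thallium influx through GIRK channels coupled to M4 in HEK293 cells with BTC-AM dye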). As to conditions: at 10 µM, actives lie on both sides. In outline:
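Material: HEK293 cells with M4 receptor and GIRK channels; Times: cells overnight at 37 °C, BTC-AM loading 1 h, reads 2 min total; Technique: kinetic BTC-AM fluorescence sampled at 1 Hz, 10 s pre-addition baseline; Read-out basis: slope over 15–24 s of trace normalized to starting intensity; Controls: carbachol positive, DMSO negative.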

Assay [8] in a line: inhibitors of larval lipid processing in zebrafish, primary screen, whole organism, PED6 fluorescence, gall bladder and intestine (AID 686;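 active means a full or partial loss of lipid-probe fluorescence in the fish gall bladder, intestine or both, judged by eye; inactive means no fluorescence loss, or compound toxic to the fish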;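 further: larvae 5 to 7 days old with five fish per well; signal comes from phospholipase A2 cleavage of quenched PED6 carried via bile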). The conditions noted are these: Zebrafish larvae PED6 lipid processing, fluorescence scoring; screened at 20 µM (by protocol). The gist of the method:
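Incubation: overnight exposure of larvae to compound plus PED6 / Test system: live zebrafish larvae aged 5-7 days, whole organism / Amount: 5 larvae per well / Read-out basis: visual per-well fluorescence inhibition score / Signal: visual fluorescence microscopy scoring of gall bladder, gut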

Assay [9] is described as follows: loss of swimming-algae plug formation – whole organism, Chlamydomonas reinhardtii, WT vs cilia-less mutant, absorbance, 96-well, primary screen (AID 463189;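 active means inhibition at or above 50% relative to wild type and mutant plate controls; inactive means inhibition below 50%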;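 further: 0% = wild type cc124 cells in DMSO and 100% = ciliumless bld1 mutant cells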). As to conditions: Chlamydomonas reinhardtii gravitaxis, OD600 absorbance, 2 days; at 10 µM; stronger effect = higher value.
The mark [10] stands for this setting: measured here: cell density z-score.
[11] abbreviates: measured here: nuclear c-Myc green intensity z-score.
[12] abbreviates: measured here: nuclear pErk red intensity z-score, stronger effect = higher value.

Sequence of Muscarinic acetylcholine receptor M4 (Homo sapiens) (P08173 whole entry, looked up): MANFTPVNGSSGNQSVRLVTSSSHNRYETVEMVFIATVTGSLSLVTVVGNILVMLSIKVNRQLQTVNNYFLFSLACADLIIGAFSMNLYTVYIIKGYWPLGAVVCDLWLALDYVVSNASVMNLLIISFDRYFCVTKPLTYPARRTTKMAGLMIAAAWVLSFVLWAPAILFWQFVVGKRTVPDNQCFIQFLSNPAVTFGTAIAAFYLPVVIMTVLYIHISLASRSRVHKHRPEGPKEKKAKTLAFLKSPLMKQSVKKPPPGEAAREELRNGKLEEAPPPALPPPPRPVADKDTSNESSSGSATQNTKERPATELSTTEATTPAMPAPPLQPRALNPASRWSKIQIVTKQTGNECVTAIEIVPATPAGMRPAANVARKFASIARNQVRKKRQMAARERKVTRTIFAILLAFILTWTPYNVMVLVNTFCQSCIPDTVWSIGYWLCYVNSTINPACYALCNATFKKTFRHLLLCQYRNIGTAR

Consider `COc1ccc(-n2ncc3c(Nc4cccc(C)c4)ncnc32)cc1`, for which the cell count in assay [1] stood at 629. Further, the inhibition in assay [1] was -11.3% (inactive); in [2], -122% (inactive); in [4], 11.4% (inactive); in assay [9] it was 3.81% (inactive). The compound also had a nuclei count in [2] of 182%. In addition, the z-score was 1.43 in assay [3] (setting [10]), 1.07 in assay [3] (setting [11]) and -1.65 in [3] (setting [12]). The values for the fluorescence slope in [5] and in assay [7] were -0.319 (inactive) and 0.00486 (inactive), respectively. Further, the NADPH fluorescence slope in [6] is -1.2e-05 (inactive). Further, the compound was called inactive in assay [8].
As for `COCCOC(=O)c1c(C)oc2ccc(OC(=O)COc3c(F)c(F)c(F)c(F)c3F)cc12`, the cell count in [1] amounted to 524. For the same compound, the inhibition in assay [1] was -3.3% (inactive); in assay [2], -26.1% (inactive); in assay [4], -2.09% (inactive); in assay [9] it was -9.48% (inactive). In assay [2], this compound registered a nuclei count of 98.8%. Besides, the z-score in assay [3] (setting [10]) was -0.212; in [3] (setting [11]), -0.943; in [3] (setting [12]), 0.127. The results for the fluorescence slope in assay [5] and in assay [7] were -0.461 (inactive) and 0.0112 (inactive), respectively. Also, the NADPH fluorescence slope in [6] was -2.6e-05 (inactive). Besides, the compound was called inactive in [8].
In the case of `COCCCNc1nc2c(c(=O)[nH]c(=O)n2C)n1CC(O)COc1ccccc1` (stereo not given), in assay [1], the cell count turned out to be 379. Moreover, the inhibition in assay [1] is 6.8% (inactive); in [2] it was -63.3% (inactive); in assay [4], -0.608% (inactive); in [9], 23.4% (inactive). The compound also showed a nuclei count in [2] of 128%. Moreover, the z-score in assay [3] (setting [10]) is -0.311; in assay [3] (setting [11]), -0.833; in [3] (setting [12]), 1.79. The values for the fluorescence slope in assay [5] and in assay [7] were -0.444 (inactive) and 0.00457 (inactive), respectively. Besides, the NADPH fluorescence slope in assay [6] was -7.9e-05 (inactive). For the same compound, in assay [8], the call was inactive.
Consider `COCc1[nH]nc2c1C(c1sccc1C)C(C#N)=C(N)O2` (stereo not given), for which the cell count in [1] is 569. The inhibition in assay [1] was -7.1% (inactive); in assay [2] it was -22.2% (inactive); in assay [4] it was 8.31% (inactive); in assay [9], 0.653% (inactive). The same compound displayed a nuclei count in assay [2] of 170%. Besides, the z-score is 1.09 in assay [3] (setting [10]), -0.767 in assay [3] (setting [11]) and 0.181 in assay [3] (setting [12]). Moreover, the figures for the fluorescence slope in assay [5] and in [7] were -0.488 (inactive) and 0.00573 (inactive), respectively. Further, the NADPH fluorescence slope in assay [6] is -2.8e-05 (inactive). Also, the result in [8] was inactive.
As for `Cn1ncc(N=Cc2ccccc2O)c1C(=O)N1CCOCC1`, the cell count in assay [1] was 723. Moreover, the inhibition is 6.6% (inactive) in assay [1], -60.6% (inactive) in [2], 7.93% (inactive) in assay [4] and 32.2% (inactive) in assay [9]. Further, in assay [2], the nuclei count stood at 172%. Besides, the z-score in assay [3] (setting [10]) was -0.778; in [3] (setting [11]) it was -0.56; in assay [3] (setting [12]) it was 0.451. The fluorescence slope in assay [5] is -0.486 (inactive); in assay [7], 0.00481 (inactive). Further, the NADPH fluorescence slope in assay [6] is -9.6e-05 (inactive). In addition, the compound was called inactive in assay [8].
For `CCOC(=O)C(C)Sc1nc(-c2cccs2)ccc1C#N` (stereo not given), in assay [1], the cell count was found to be 657. The inhibition in assay [1] was 0.6% (inactive); in [2] it was 29.6% (inactive); in assay [4], -7.86% (inactive); in assay [9], 4.31% (inactive). In addition, in assay [2], the nuclei count stood at 189%. In addition, the z-score is -1.44 in [3] (setting [10]), 0.836 in assay [3] (setting [11]) and 0.563 in assay [3] (setting [12]). For the same compound, the fluorescence slope in assay [5] is -0.427 (inactive); in assay [7] it was 0.00531 (inactive). Moreover, the NADPH fluorescence slope in assay [6] was -5.7e-05 (inactive). Further, the call in assay [8] was inactive.
For the compound `CCOC(=O)c1[nH]c2ccc(F)cc2c1N=C(C)N(CC)CC`, the cell count in [1] was found to be 621. In addition, the inhibition is -7.1% (inactive) in [1], -132% (inactive) in assay [2], 1.9e-07% (inactive) in [4] and -19.6% (inactive) in assay [9]. In assay [2], this compound came in with a nuclei count of 100%. Further, the z-score in assay [3] (setting [10]) was -2.41; in assay [3] (setting [11]), 0.938; in [3] (setting [12]), -0.403. For the same compound, the figures for the fluorescence slope in [5] and in assay [7] were -0.497 (inactive) and 0.00509 (inactive), respectively. Moreover, the NADPH fluorescence slope in assay [6] was -8.7e-05 (inactive). For the same compound, the outcome in assay [8] was inactive.
Consider `NC(=O)/C(=N\O)c1ccccc1`, for which the cell count in [1] stood at 575. In addition, the inhibition in [1] was 5.9% (inactive); in assay [2], -43.3% (inactive); in assay [4], -4.7% (inactive); in assay [9], -12.8% (inactive). This compound had a nuclei count in assay [2] of 113%. Besides, the z-score was -0.256 in assay [3] (setting [10]), -0.324 in [3] (setting [11]) and 0.104 in [3] (setting [12]). Also, the figures for the fluorescence slope in assay [5] and in [7] were -0.461 (inactive) and 0.00531 (inactive), respectively. The NADPH fluorescence slope in [6] is -5.1e-05 (inactive). In addition, the compound was called inactive in [8].
For `Cc1cccc(N2CC(=O)N(c3cccc(C)c3)CC2=O)c1`, in assay [1], the cell count amounted to 691. The inhibition is -1.4% (inactive) in assay [1], -33.5% (inactive) in assay [2], 3.97% (inactive) in assay [4] and -8.04% (inactive) in assay [9]. This compound came in with a nuclei count in [2] of 201%. In addition, the z-score in [3] (setting [10]) was -0.963; in [3] (setting [11]) it was 0.808; in [3] (setting [12]) it was -0.574. Besides, the fluorescence slope in [5] is -0.477 (inactive); in [7], 0.00702 (inactive). Moreover, the NADPH fluorescence slope in assay [6] is -5.4e-05 (inactive). For the same compound, in [8], the outcome was inactive.
For the compound `COc1cc2nc(-c3ccccc3)nc(N3CCCC3)c2cc1OC`, the cell count in [1] worked out at 397. The inhibition in [1] is -11.2% (inactive); in [2], -164% (inactive); in [4] it was 1.42% (inactive); in [9], 17.6% (inactive). In [2], this compound returned a nuclei count of 154%. Further, the z-score in [3] (setting [10]) is 0.13; in assay [3] (setting [11]), -0.48; in [3] (setting [12]) it was 0.0689. Also, the fluorescence slope in [5] was -0.433 (inactive); in assay [7], 0.00381 (inactive). For the same compound, the NADPH fluorescence slope in assay [6] is -0.000105 (inactive). Moreover, the compound was called inactive in assay [8].

The inhibition is the drop in the measured response relative to a control, in per cent.
